Laboratory results: ChEMBL document CHEMBL3627667, “Novel halogenated 3-deazapurine, 7-deazapurine and alkylated 9-deazapurine derivatives of L-ascorbic or imino-L-ascorbic acid: Synthesis, antitumour and antiviral activity evaluations” (Eur J Med Chem, 2015)

Experiments:
[1] = tested on: HeLa; assay: Antiproliferative activity against human HeLa cells incubated for 72 hrs by MTT assay; format: functional, cell-based
Summary of the method: (§1)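 Cells seeded at 5000 per well on day 0. Test agents added in five 10-fold dilutions (0.01–100 μM) for a further 72 h, with DMSO ≤0.1% as solvent control. Growth was read by MTT and absorbance converted to percentage growth against untreated cells on the same plate. IC50 came from linear regression on dose–response curves. Quadruplicate points, three independent experiments.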

[2] = tested on: SW-620; assay: Antiproliferative activity against human SW620 cells incubated for 72 hrs by MTT assay; format: functional, cell-based; summary of the method: as §1
[3] = Antiproliferative activity against human MIAPaCa2 cells incubated for 72 hrs by MTT assay; format: functional, cell-based, MIA PaCa-2; summary of the method: as §1
[4] = tested on: HepG2; assay: Antiproliferative activity against human HepG2 cells incubated for 72 hrs by MTT assay; format: functional, cell-based; summary of the method: as §1
[5] = Antiproliferative activity against mouse L1210/0 cells incubated for 72 hrs by MTT assay; format: functional, cell-based; summary of the method: as §1
[6] = Antiproliferative activity against human CEM/0 cells incubated for 72 hrs by MTT assay; format: functional, cell-based, CCRF-CEM; summary of the method: as §1
[7] = Cytotoxicity against human HEL cells assessed as alteration in cell morphology incubated for 3 days by microscopy; format: cell-based
Summary of the method: (§2)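 MCC is the compound concentration causing a microscopically visible alteration of cell morphology in the cultures used for the antiviral assays.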

[8] = tested on: HEL; assay: Cytotoxicity against human HEL cells assessed as cell growth reduction incubated for 3 days; format: cell-based; settings: 72 h
Summary of the method: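 HEL cells were seeded at 5 × 10^3 per well and allowed to proliferate for 24 h before compound-containing medium was added. After 3 days at 37 °C, cells were counted with a Coulter counter. CC50 (50% reduction of proliferation versus untreated controls) was estimated from graphic plots.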

[9] = tested on: Human betaherpesvirus 5; assay: Antiviral activity against Human cytomegalovirus AD169 expressed in HEL cells assessed as reduction in plaque formation incubated for 7 days by Giemsa stain based microscopy; format: functional, organism-based; settings: Human betaherpesvirus 5, AD169, HEL, 168 h
Summary of the method: (§3)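 Confluent HEL fibroblasts were infected at 100 PFU per well. After 2 h, residual virus was removed and compound-containing medium added, in duplicate. After 7 days at 37 °C, cells were ethanol-fixed, Giemsa-stained and examined microscopically. EC50 was read from graphic plots of % cytopathogenicity versus concentration.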

[10] = tested on: Human betaherpesvirus 5; assay: Antiviral activity against Human cytomegalovirus Davis expressed in HEL cells assessed as reduction in plaque formation incubated for 7 days by Giemsa stain based microscopy; format: functional, organism-based; settings: Human betaherpesvirus 5, Davis, 168 h; summary of the method: as §3
[11] = Cytotoxicity against African green monkey Vero cells assessed as alteration in cell morphology by microscopy; format: cell-based; settings: chlorocebus sabaeus; summary of the method: as §2
[12] = tested on: Human respirovirus 3; assay: Antiviral activity against Parainfluenza virus 3 expressed in African green monkey Vero cells assessed as reduction in cytopathogenicity; format: functional, organism-based; settings: Human respirovirus 3, Vero
Summary of the method: (§4)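 Confluent Vero monolayers were inoculated with 100 CCID50 of virus in the presence of 5-fold serial compound dilutions. Cytopathicity was scored once it was complete in untreated infected controls. EC50 is the concentration giving 50% reduction of virus-induced cytopathogenicity.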

[13] = tested on: Mammalian orthoreovirus 1; assay: Antiviral activity against Reovirus 1 expressed in African green monkey Vero cells assessed as reduction in cytopathogenicity; format: functional, cell-based; settings: Mammalian orthoreovirus 1, Vero; summary of the method: as §4
[14] = tested on: Sindbis virus; assay: Antiviral activity against Sindbis virus expressed in African green monkey Vero cells assessed as reduction in cytopathogenicity; format: functional, organism-based; summary of the method: as §4
[15] = tested on: Coxsackievirus B4; assay: Antiviral activity against Coxsackievirus B4 expressed in African green monkey Vero cells assessed as reduction in cytopathogenicity; format: functional, organism-based; settings: Enterovirus B; summary of the method: as §4
[16] = tested on: Punta Toro virus; assay: Antiviral activity against Punta Toro virus expressed in African green monkey Vero cells assessed as reduction in cytopathogenicity; format: functional, organism-based; summary of the method: as §4
[17] = Cytotoxicity against CRFK cells assessed as cell growth reduction incubated for 3 days; format: cell-based, Felis catus; settings: cat, 72 h
[18] = tested on: HeLa; assay: Cytotoxicity against human HeLa cells assessed as cell growth reduction incubated for 3 days; format: cell-based; settings: 72 h

For O=C1O/C(=C\Cn2cnc3ccnc(Cl)c32)C(OCc2ccccc2)=C1OCc1ccccc1 (mixture of isomers), the IC50 ([1]; Homo sapiens, HeLa, 72 h) was greater than 100 µM, the IC50 ([2]; Homo sapiens, SW-620, 72 h) was greater than 100 µM and the IC50 ([3]; Homo sapiens, MIA PaCa-2, 72 h) was greater than 100 µM. It also gave an IC50 ([4]; Homo sapiens, HepG2, 72 h) greater than 100 µM.

Work on O=C1NC(O)(/C=C\n2cc(I)c3c(Cl)ncnc32)C(OCc2ccccc2)=C1OCc1ccccc1 (centres undefined) yielded an IC50 ([1]; Homo sapiens, HeLa, 72 h) greater than 250 µM, an IC50 ([2]; Homo sapiens, SW-620, 72 h) of 46.9 µM and an IC50 ([5]; Mus musculus, L1210/0, 72 h) greater than 250 µM. For the same compound, the IC50 ([6]; Homo sapiens, CCRF-CEM, 72 h) was greater than 250 µM, the IC50 ([3]; Homo sapiens, MIA PaCa-2, 72 h) was 22.6 µM and the IC50 ([4]; Homo sapiens, HepG2, 72 h) was 32.4 µM.

In the case of Nc1nc(O)c2ncn(COC(CO)CO)c2n1 [GANCICLOVIR], the MCC at 72 h [7] is reported as greater than 350 µM, the CC50 [8] is reported as 328 µM and the EC50 [9] is reported as 6.12 µM. For the same compound, the EC50 [10] was 4.72 µM.

Work on O=C1O/C(=C\Cn2cnc3cncc(Br)c32)C(OCc2ccccc2)=C1OCc1ccccc1 (mixture of isomers) yielded an IC50 ([1]; Homo sapiens, HeLa, 72 h) of 15 µM, an IC50 ([2]; Homo sapiens, SW-620, 72 h) of 32.9 µM and an IC50 ([5]; Mus musculus, L1210/0, 72 h) of 6.8 µM. For the same compound, the IC50 ([6]; Homo sapiens, CCRF-CEM, 72 h) was 5.7 µM, the IC50 ([3]; Homo sapiens, MIA PaCa-2, 72 h) was 22.6 µM and the IC50 ([4]; Homo sapiens, HepG2, 72 h) was 46.9 µM.

With O=C1O/C(=C\Cn2cnc3c(Cl)c(F)nc(F)c32)C(O)=C1O (mixture of isomers) the IC50 ([1]; Homo sapiens, HeLa, 72 h) was greater than 100 µM, the IC50 ([2]; Homo sapiens, SW-620, 72 h) was greater than 100 µM and the IC50 ([3]; Homo sapiens, MIA PaCa-2, 72 h) was greater than 100 µM. The IC50 ([4]; Homo sapiens, HepG2, 72 h) was greater than 100 µM.

Nc1nc(F)c(Cl)c2c1ncn2CCC1(O)NC(=O)C(OCc2ccccc2)=C1OCc1ccccc1 (centres undefined) gave an IC50 ([1]; Homo sapiens, HeLa, 72 h) of 39 µM, an IC50 ([2]; Homo sapiens, SW-620, 72 h) of 59 µM and an IC50 ([3]; Homo sapiens, MIA PaCa-2, 72 h) greater than 100 µM. The IC50 ([4]; Homo sapiens, HepG2, 72 h) was greater than 100 µM.

For O=c1[nH]cc(F)c(=O)[nH]1 [FLUOROURACIL], the IC50 ([1]; Homo sapiens, HeLa, 72 h) was 66.5 µM, the IC50 ([2]; Homo sapiens, SW-620, 72 h) was 0.79 µM and the IC50 ([4]; Homo sapiens, HepG2, 72 h) was 55.2 µM.

For O=C1O/C(=C\Cn2cnc3c(Cl)c(F)nc(F)c32)C(OCc2ccccc2)=C1OCc1ccccc1 (mixture of isomers), the IC50 ([1]; Homo sapiens, HeLa, 72 h) was greater than 100 µM, the IC50 ([2]; Homo sapiens, SW-620, 72 h) was 50 µM and the IC50 ([3]; Homo sapiens, MIA PaCa-2, 72 h) was greater than 100 µM. The IC50 ([4]; Homo sapiens, HepG2, 72 h) was greater than 100 µM, the MCC at 72 h [7] was no less than 100 µM and the CC50 [8] was greater than 100 µM. It also gave an EC50 [9] of 8.94 µM, an EC50 [10] of 8.94 µM and an MCC [11] of 20 µM. The EC50 [12] was greater than 20 µM, the EC50 [13] was greater than 20 µM and the EC50 [14] was greater than 20 µM. The EC50 [15] was greater than 20 µM, the EC50 [16] was 12 µM and the Activity [17] was “Non-toxic”. The Activity [18] was “Non-toxic”.

In the case of NC(=O)c1ncn([C@@H]2O[C@H](CO)[C@@H](O)[C@H]2O)n1 [RIBAVIRIN], the MCC [11] is reported as greater than 250 µM, the EC50 [12] is reported as 73.5 µM and the EC50 [13] is reported as greater than 250 µM. It also gave an EC50 [14] greater than 250 µM and an EC50 [15] greater than 250 µM.

Work on O=C1NC(O)(CCn2cnc3ccn(CCC4(O)NC(=O)C(OCc5ccccc5)=C4OCc4ccccc4)c3c2=O)C(OCc2ccccc2)=C1OCc1ccccc1 (stereo in doubt; 19) yielded an IC50 ([1]; hela) of 18 µM, an IC50 ([2]; sw-620) of 30.5 µM and an IC50 ([5]; l1210/0) of 7.6 µM. For the same compound, the IC50 ([6]; ccrf-cem) was 4.9 µM, the IC50 ([3]; mia paca-2) was 4.4 µM and the IC50 ([4]; hepg2) was 52 µM.

For O=C1NC(O)(CCn2cnc3cncc(Br)c32)C(OCc2ccccc2)=C1OCc1ccccc1 (centres undefined), the IC50 ([1]; Homo sapiens, HeLa, 72 h) was 77 µM, the IC50 ([2]; Homo sapiens, SW-620, 72 h) was greater than 100 µM and the IC50 ([5]; Mus musculus, L1210/0, 72 h) was 50 µM. It also gave an IC50 ([6]; Homo sapiens, CCRF-CEM, 72 h) of 25 µM, an IC50 ([3]; Homo sapiens, MIA PaCa-2, 72 h) of 48.7 µM and an IC50 ([4]; Homo sapiens, HepG2, 72 h) of 66.5 µM.
